Sampled rows, rich in hits. Any-hit rate of the full collection: about 6.8%.
ALR inh: inhibitors of human sulfhydryl oxidase ALR | AID 485317 | purified ALR, DTT oxidation, H2O2 HRP-luminol luminescence | 290,000 tested, 3.8% active | inhibition, % (concentration not given with the values);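 active = mean replicate inhibition above about 79%, with every replicate also reaching it, limit read from the data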
HSF-1 act: increases HSF-1 driven luciferase reporter signal; activation, % at 9 µM; 300,000 tested, 1.7% active; NIH3T3-HGL HSF-1 luciferase reporter, MG132, 8 h; 100% = twice DMSO control signal;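 active = mean replicate activation of at least 50% with a set share of replicates each reaching 50%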
HSF1 inh: HSF1 inhibition. activity change, negative = inhibition, % at 7.5 µM (by protocol). 300,000 tested, 0.77% active. AID 2098. NIH3T3-HGL HSE-luciferase, MG132-induced, luminescence 8 h; stronger effect = lower value;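 active = more than half of replicate wells show activity change below -50%, luminescence cut by over half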;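 also: luciferase reports HSF-1 transcriptional activity via heat shock element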
PHOSPHO1 inh: inhibitors of human PHOSPHO1 phosphatase | Q8TCT1 | recombinant PHOSPHO1, absorbance phosphatase assay | inhibition, % at 13.3 µM | 290,000 tested, 1.1% active | AID 1565; in the data active = inhibition above about 60%
Target sequence (Q8TCT1 whole entry, looked up): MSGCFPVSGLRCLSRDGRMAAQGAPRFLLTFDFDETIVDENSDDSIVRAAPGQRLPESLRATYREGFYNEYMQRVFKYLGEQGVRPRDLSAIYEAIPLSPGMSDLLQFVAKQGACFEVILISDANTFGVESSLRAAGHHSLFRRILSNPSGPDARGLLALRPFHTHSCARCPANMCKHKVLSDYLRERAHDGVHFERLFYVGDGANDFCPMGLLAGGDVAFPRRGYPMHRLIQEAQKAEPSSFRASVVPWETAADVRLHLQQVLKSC
HCV core dimer: blocks dimerization of HCV core protein; TR-FRET GST/Flag-core106 dimerization, 1536-well; 300,000 tested, 0.33% active; inhibition, % at 5 µM; AID 1899;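 active = inhibition above the mean of all tested compounds plus 3 SD, set per screening campaign, cut at about 45% in these data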
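assay system = GST-tagged and Flag-tagged HCV core protein residues 1-106 | controls = unlabelled core106 and no-GST-core106 wells | incubation = compound-protein-antibody incubation 4 h at 22.5 °C | probe or stimulus = Eu donor and XL665 acceptor anti-tag antibodies | read-out = % inhibition based on acceptor/donor emission ratio | signal = TR-FRET 671 and 617 nm emission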
AI-2 QS mod: modulates the Vibrio harveyi AI-2 quorum sensing system | activity change, % at 7.5 µM | 300,000 tested, 0.4% active | AID 2094 | Vibrio harveyi JMH597 AI-2 luminescence/OD600 ratio, 9 h; stronger effect = lower value; strain lacks LuxN and CqsS sensors; 0 = neutral-control median; in the data active = activity change below about -75%, passing the limit was not always enough;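 also: luminescence divided by OD600 gain over 9 h not by final OD600 alone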
Of the large screens only hits and unclear results are named; the others gave an inactive call.

Cc1noc(C)c1CSc1ccc(Br)cc1	none
CC(OC(=O)c1nc(-c2ccccc2)n(-c2ccccc2)n1)C(=O)Nc1cc(Cl)cc(Cl)c1 (stereo unspecified)	none
CC(C)OC(=O)Cn1cnc2ccc(Br)cc2c1=O	ALR inh 89
CC(=O)Nc1nc(-c2cccs2)cs1	none
O=C(N/N=C/c1sc(=O)n(-c2ccccc2)c1Cl)c1ccccc1	HSF-1 act 66
O=C(Cc1ccccc1)NNc1c2ccccc2nc2ccccc12	ALR inh 98
COc1ccc(NC2CCCN(C(=O)CCc3cccc(F)c3)C2)cc1 (stereo unspecified)	ALR inh 99
CC(C)Cn1c(SCc2nnc(-c3cccs3)o2)nc(O)cc1=O	ALR inh 98
O=C1C(=O)c2ccc(-c3ccccc3)cc2-c2ccccc21	HSF1 inh -95
Cc1ccc(NC(=O)Nc2ccc([N+](=O)[O-])cc2)nc1	none
O=C1CSC(=S)N1/N=C/c1ccc(Cl)c([N+](=O)[O-])c1	HCV core dimer 65
O=C(O)c1ccc(/C=N/NC(=O)c2cc(-c3ccc4c5c(cccc35)CC4)n[nH]2)cc1	none
NS(=O)(=O)c1cccc(NC(=O)CC23CC4CC(C2)CC(CC(=O)Nc2cccc(S(N)(=O)=O)c2)(C4)C3)c1	none (no result: PHOSPHO1 inh)
CCC(=O)NC(NC(=S)Nc1cccc2cccnc12)C(Cl)(Cl)Cl (stereo unspecified)	none
CCOC(=O)N1CCN(C(=O)CCCCn2c(=S)[nH]c3ccsc3c2=O)CC1	ALR inh 96
COc1cc(/C=C2\CCC/C(=C\c3ccc(O)c(OC)c3)C2=O)ccc1O	HSF-1 act 114 (no result: ALR inh)
O=C(CCN1CCN(c2ccccn2)CC1)Nc1ccc(F)cc1	none
CCOc1ccc(CCNC(=O)CN(C)S(=O)(=O)c2ccc3c(c2)CCC(=O)N3)cc1OCC	HSF1 inh -54
O=C(O)CC(SCC(=O)Nc1ccc(S(=O)(=O)N2CCCC2)cc1)C(=O)O (stereo unspecified)	ALR inh 100
C=CCOc1cccc(CNCc2ccncc2)c1	none (no result: HCV core dimer)
Cc1onc(-c2ccccc2)c1NC(=O)N(CCC#N)Cc1ccccc1	HSF-1 act 58
Cc1cc(NCc2ccccn2)ccc1Br	ALR inh 98.9
Cc1ccc(NC(=O)CSc2ncc3ccccn23)cc1	ALR inh 99.2
O=C(N/N=C\c1ccc(Cl)s1)C1COc2ccccc2O1 (stereo unspecified)	none
COc1cc(CN2CCC(C(=O)NC3CCCC3)CC2)ccc1O	none
FC(F)(F)c1nnc(-c2ccccc2)nc1Sc1ccccc1	HSF-1 act 260.1 (no result: ALR inh)
COc1ccc(N2CCN(C(=O)CN3CCN(C(c4ccccc4)c4ccccc4)CC3)CC2)cc1	none
CC(C)Cc1c(O)nc(SCC(=O)N2CCCCCC2)[nH]c1=O	ALR inh 97
CCN(CC)c1ccc(NC(=O)CSC(=O)c2ccccc2)cc1	ALR inh 99 (no result: HSF-1 act, HSF1 inh, PHOSPHO1 inh, HCV core dimer, AI-2 QS mod)
CC(=O)Nc1nnc(CSCc2ccccc2F)s1	none (no result: ALR inh, HSF-1 act, HSF1 inh)
Cc1ccc(C(=O)/C=C/c2ccc(-c3ccc(C)cc3)o2)cc1	HSF-1 act 56.3 (no result: ALR inh)
S=c1[nH]nc(-c2ccco2)n1/N=C/c1ccc(Cl)cc1Cl	none
COc1ccc(NC(=O)c2cncc(Br)c2)cc1S(=O)(=O)N1CCCCC1	none
O=C(OCc1csc(-c2ccccc2)n1)c1cccs1	HSF-1 act 91, PHOSPHO1 inh 63
CSc1nc(NC(C)(C)C)nc(Oc2ccc(=O)[nH]n2)n1	HSF-1 act 52
